The nature of series [1]: Membrano-lytic effect in bacterial inner membrane mimic DOPE/DOPG/CL (63:23:12) large unilamellar vesicles at 5 to 50 uM by varian cary eclipse fluorescence spectrometry analysis. The format is cell membranes. Particulars: dose 5-50 µM.
Series [2] in a line: Induction of membrane leakage in DOPE/DOPG/CL (63:23:12) large unilamellar vesicles at 5 to 50 uM incubated for 10 mins. Particulars: dose 5-50 µM. The method in brief:
(§1)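 Free probe removed by Sephadex G-50 gel filtration. Peptide added at 5–50 μM. ANTS dequenching followed 10 min (excitation 385 nm, emission 512 nm). Leakage normalised to Triton X-100 maximum.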

Series [3] can be described thus: Disaggregation property of compound in LPS at 20 uM after 1 hr by Tht fluorescence based assay. Format: physicochemical. Put shortly:
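Peptide 20 μM incubated 1 h with LPS 1 mg/mL and ThT 25 μM. Aggregation read as ThT emission at 482 nm, excitation 450 nm. ThT alone and peptide alone served as controls.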

The test system of another series is Pseudomonas aeruginosa. Nature of the series: Antimicrobial activity against Pseudomonas aeruginosa ATCC 27853 assessed as reduction in bacterial growth incubated for 16 to 18 hrs by microdilution susceptibility test. The conditions noted are these: time 16-18 hrs. Format: functional. Put shortly:
(§2)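 Broth microdilution in Mueller–Hinton broth. Mid-log bacteria at 1 × 10⁶ CFU/mL final, peptide twofold serial dilutions 100 to 0.78 μM final. Incubated 16–18 h at 37 °C. MIC taken as the lowest concentration giving total (100%) growth inhibition.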

For series [4], the system named is Staphylococcus aureus. Nature of the series: Antimicrobial activity against MRSA-resistant Staphylococcus aureus ATCC 43300 assessed as reduction in colony formation at 12.5 uM incubated for 30 min by time kill assay. The format is functional, organism-based.
The nature of series [5]: Induction of DOPG/CL (58:42) large unilamellar vesicles membrane fluidity at 5 uM (reference value: -0.32).
The test system of series [6] is Staphylococcus aureus. Put plainly: Antimicrobial activity against MRSA-resistant Staphylococcus aureus ATCC 43300 assessed as reduction in colony formation at 12.5 uM incubated for 24 hrs by time kill assay. Format: functional, organism-based.
Series [7] can be described thus: Membrano-lytic effect in bacterial inner membrane mimic DOPG/CL (58:42) large unilamellar vesicles at 30 uM by varian cary eclipse fluorescence spectrometry analysis. Format: cell membranes.
Series [8] in a line: Membrano-lytic effect in bacterial inner membrane mimic DOPE/DOPG/CL (63:23:12) large unilamellar vesicles at 10 uM by varian cary eclipse fluorescence spectrometry analysis. The format is cell membranes.
Series [9] can be described thus: Induction of DOPG/CL (58:42) large unilamellar vesicles membrane fluidity at 5 uM (reference value: -0.32). Put shortly: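 LUVs of DOPG/CL 58/42 prepared by extrusion (0.1 μm), Laurdan 1 μM incorporated, hydrated in PBS pH 7.4; lipid 100 μM final. Peptide added at 5 or 30 μM; spectra recorded after 10 min at 25 °C. Fluidity expressed as GP = (I440 − I490)/(I440 + I490).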

The nature of series [10]: Induction of membrane leakage in DOPG/CL (58:42) large unilamellar vesicles at 5 to 50 uM incubated for 10 mins. Particulars: dose 5-50 µM. The method in brief:
as §1

Series [11] relates to HaCaT. Nature of the series: Cytotoxicity against human HaCaT cells assessed as reduction in cell viability at 3.125 to 100 uM measured after 2 to 24 hrs by MTT assay. Format: toxicity, cell-based. The conditions noted are these: dose lower 3.125 µM, time lower 2 hrs, dose upper 100 µM, time upper 24 hrs. The method in brief:
(§3)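 HaCaT keratinocytes seeded at 4 × 10⁴/well in DMEM with 4 mM glutamine and 2% FBS, no antibiotics, overnight at 37 °C, 5% CO2. Medium replaced with peptide-containing DMEMg for 2 or 24 h. MTT 0.5 mg/mL in Hank's buffer 4 h, formazan dissolved in acidified isopropanol, A570. Viability as % of untreated cells; mean of three independent experiments ± SEM.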

The next series deals with Serum. Put plainly: Proteolytic stability in human serum incubated for 0.25 to 12 hrs by RP-UHPLC analysis. The format is ADME, cell-free. The conditions noted are these: time 0.25-12 hrs.
The test system of series [12] is HaCaT. Put plainly: Cytotoxicity against human HaCaT cells assessed as reduction in cell viability at 50 uM measured after 24 hrs by MTT assay. The format is toxicity, cell-based. Put shortly: as §3
The subject of a further series is Escherichia coli. Put plainly: Antimicrobial activity against Escherichia coli ATCC 25922 assessed as reduction in bacterial growth incubated for 16 to 18 hrs by microdilution susceptibility test. The format is functional. The conditions noted are these: time 16-18 hrs. The method in brief: as §2
Series [13] is described as follows: Membrano-lytic effect in bacterial inner membrane mimic DOPG/CL (58:42) large unilamellar vesicles at 50 uM by varian cary eclipse fluorescence spectrometry analysis. Format: cell membranes.
The subject of series [14] is HaCaT. Nature of the series: Cytotoxicity against human HaCaT cells assessed as reduction in cell viability at 25 uM measured after 2 hrs by MTT assay. The format is toxicity, cell-based. The method in brief:
as §3

Series [15] relates to HaCaT. Nature of the series: Cytotoxicity against human HaCaT cells assessed as reduction in cell viability at 50 uM measured after 2 hrs by MTT assay. Format: toxicity, cell-based. The method in brief: as §3

Values after ≈ are worked out from the molar mass of the structure shown. Active and inactive are the calls of the source. No cut-off for these calls is given here. Bridge positions count the residues as written; N and C are the ends. Square brackets hold non-standard residues; d marks the D form. Peptide text beside a SMILES is read from it.

On to `CC[C@H](C)[C@H](NC(=O)[C@H](CCCNC(=N)N)NC(=O)[C@@H]1CCC(=O)NCCCC[C@H](NC(=O)[C@H](Cc2ccccc2)NC(=O)[C@H](Cc2c[nH]c3ccccc23)NC(=O)[C@@H]2CCCN2C(=O)[C@@H](NC(=O)[C@@H](N)Cc2ccccc2)C(C)C)C(=O)N[C@@H](CCCCN)C(=O)N[C@@H](Cc2ccccc2)C(=O)N[C@H](CC(C)C)C(=O)N1)C(=O)N[C@@H](CC(C)C)C(N)=O` (H-FVPWFKKF[dL]ERIL-NH2; lactam 6-10), for which the outcome (in series [1]; in series [2]; with Staphylococcus aureus [4]; in the series on Staphylococcus aureus [6]; in series [7]; in [8]) was Active. The result in [10] was Active. Moreover, the Activity entry in [3] was “Not Active”; in series [5], -0.23; in series [9], -0.23; in the series with HaCaT [11], “Toxic”. The MIC with Pseudomonas aeruginosa is 100 µM (≈ 170 µg/mL). For the same compound, the Stability result in the series with Serum was “Stable”.

With `CC[C@H](C)[C@H](NC(=O)[C@H](CCCNC(=N)N)NC(=O)[C@@H]1CCCCn2cc(nn2)C[C@H](NC(=O)[C@H](Cc2ccccc2)NC(=O)[C@H](Cc2c[nH]c3ccccc23)NC(=O)[C@@H]2CCCN2C(=O)[C@@H](NC(=O)[C@@H](N)Cc2ccccc2)C(C)C)C(=O)N[C@@H](CCCCN)C(=O)N[C@@H](Cc2ccccc2)C(=O)N[C@@H](CC(C)C)C(=O)N1)C(=O)N[C@@H](CC(C)C)C(N)=O`, the outcome in series [1], in series [8] and in [13] was Active. Also, the Activity in the series with HaCaT [12] was less than 20%; in series [3], “Active”; in the series on HaCaT [14], 60%; in the series on HaCaT [15], less than 40%. Moreover, the MIC in the series on Pseudomonas aeruginosa and with Escherichia coli was more than 100 µM throughout.
